Experimental data: the array DNA melting data of Ke et al. (doi:10.1101/2024.01.08.574731)

Experiments:
[1] = folding enthalpy; higher = less favourable; fluorescence melt of hairpins on a sequencing array, two-state fit; settings: sodium 0.088 M
In short: (§1)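 Melting temperature and folding enthalpy were obtained by bootstrapped two-state fitting. Fits used Cy3 fluorescence of library hairpins with annealed Cy3 and quencher oligos on a sequenced MiSeq flow cell, imaged in 50 mM Na-HEPES pH 8.0, 25 mM NaCl in 2.5 °C steps up to 60 °C and normalised to pre-quench Cy3 and control constructs. Four replicates were combined by inverse-variance weighting, and fitted temperatures were raised by 9.35 °C to match UV melts.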

[2] = melting temperature; fluorescence melt of hairpins on a sequencing array, two-state fit, raised by 9.35 °C to match UV melts; settings: sodium 0.088 M
In short: as §1

| Sequence | folding enthalpy [1] [kcal/mol] | Tm [2] [°C] |
| --- | --- | --- |
| GGGTATGGAAACATGCCC (((.(((....))).))) | -50.4 | 54.3 |
| GCAGGTCGAAAGACATGC (((.(((....))).))) | -40.4 | 64.2 |
| GGAACCCGAAAGGGGTCC (((.(((....))).))) | -30.4 | 68.2 |
| GTTGATGGAAACATTGAC ((..(((....)))..)) | -13.7 | 29.5 |
| GAACTCGGAAACGAATTC (((.(((....))).))) | -27.5 | 31.7 |
| GCTAGCGAAAGCTCCAGC ((((((....)))..))) | -10.8 | 33.1 |
| GGGCAGGGAAACCTGCTC (.(((((....))))).) | -20 | 59.6 |
| GCAGACGAAAGTCTGTGC ((((((....)))..))) | -22.2 | 61.3 |
| GTCATGGCGAAAGCCGAC (((..(((....)))))) | -13.4 | 42.6 |
| GATCCATCGATGGATC ((((((....)))))) | -47.8 | 55.2 |
| GCTGTGCGAAAGCTCAGC ((((.((....)).)))) | -36.8 | 68 |
| GAATGAGGAAACTCATCC (.(((((....))))).) | -17.4 | 29.9 |
| GCCCCGCGAAAGCTGCGC ((.(.((....)).).)) | -13.6 | 36.6 |
| AAAGTGAAAACTTT (((((....))))) | -11.1 | 33 |
| GCCCCAGGAAACTGGGAC (.(((((....))))).) | -15.6 | 46.1 |
| GCAGACGAAAGTCCCTGC ((((((....)))..))) | -14.8 | 32.9 |
| GCAAATGAAAATTTGC ((((((....)))))) | -45.3 | 52.3 |
| GATCTAAACGTAGATC ((((((....)))))) | -28.7 | 35.8 |
| GTTTTAGGAAACTAGAAC (((.(((....))).))) | -11.5 | 27.9 |
| TTGTCGAAAGACAA (((((....))))) | -18.1 | 55 |
| GCGAAACATCGC ((((....)))) | -21.5 | 48.7 |
| GGTCCGCGAAAGCGTACC (((.(((....))).))) | -27.2 | 54.1 |
| GCTAGCGAAAGCTGAAGC ((((((....)))..))) | -15 | 43.1 |

| Sequence | folding enthalpy [1] [kcal/mol] | Tm [2] [°C] |
| --- | --- | --- |
| GCTCGAGGAAACTTGAGC ((((.((....)).)))) | -37.8 | 50.8 |
| GGGATGGGAAACTATCCC (((((.(....).))))) | -30.5 | 49.8 |
| GGACCGGGAAACTGGTCC (((((.(....).))))) | -44.9 | 58.2 |
| GGCCTTGCGAAAGCAGCC (((..(((....)))))) | -15.8 | 45.2 |
| CGCGGAAGAATCCGCG ((((((....)))))) | -32.1 | 69 |
| GTGTCGCGAAAGCGCCAC (((.(((....))).))) | -25.7 | 57.7 |
| CGAACCGGAAACGGCTCG (((.(((....))).))) | -35.5 | 49.9 |
| GCCACGCGAAAGCCTAGC ((.(.((....)).).)) | -6.53 | 14.4 |
| GCATCGCGAAAGCCGTGC (((..((....))..))) | -19.3 | 45.1 |
| GGAGAAGGAAACTTCCCC ((.((((....)))).)) | -16.8 | 35.2 |
| GATCACCTCTGTGATC ((((((....)))))) | -42.2 | 55 |
| GCGCACGAAAGTGCACGC ((((((....)))..))) | -14.6 | 61.1 |
| GGCCCCGAAAGGGAGGCC ((((((....)))..))) | -26.9 | 64.5 |
| GGTCAACGAAAGTTAACC (((.(((....))).))) | -25 | 39.3 |
| GCTGTCCGAAAGGAGAGC (((.(((....))).))) | -34 | 57 |
| GATCAGGCATCTGATC ((((((....)))))) | -45.1 | 55.6 |
| GCGTACGAAAGTAGCCGC ((((((....)))..))) | -14.4 | 51.2 |
| GATCTTGGGTAAGATC ((((((....)))))) | -27.6 | 43.2 |
| GGGGATGGAAACATTCCC (((.(((....))).))) | -40.9 | 51.6 |
| GCAGTAGGAAACTGTTGC (((..((....))..))) | -18.3 | 32.2 |
| GATCCCACGCGGGATC ((((((....)))))) | -30.7 | 63.3 |
| GGATGAGGAAACTCGTTC (.(.(((....))).).) | -15.8 | 28.3 |
| GCACTGCGAAAGCATTGC (((.(((....))).))) | -42.6 | 52.5 |

| Sequence | folding enthalpy [1] [kcal/mol] | Tm [2] [°C] |
| --- | --- | --- |
| GCAGATTCGAAAGAATGC (((..(((....)))))) | -13.9 | 36.3 |
| GTAACGGCGAAAGCCTAC (((..(((....)))))) | -9.07 | 20.7 |
| GTACTGTCGAAAGACTAC (((..(((....)))))) | -10.3 | 26.4 |
| GGGTACCCGAAAGGGCCC (((..(((....)))))) | -18.6 | 47.8 |
| GCCTCTGGAAACAGAAGC ((.((((....)))).)) | -24.2 | 35.6 |
| GGCTTCCGAAAGGACGCC (((.(((....))).))) | -42 | 57.2 |
| GTCCCCGGAAACGGGGGC (.(((((....))))).) | -19.5 | 68 |
| GGTAACGAAAGTTGAACC ((((((....)))..))) | -14.2 | 30.1 |
| GACTGCCGAAAGGCTGTC (((.(((....))).))) | -30.9 | 63.2 |
| GTAGACGAAAGTCGTTAC ((((((....)))..))) | -11 | 34.6 |
| GACCGTGGAAACACGATC ((.((((....)))).)) | -19.1 | 43.1 |
| GCTTCCGAAAGGACAAGC ((((((....)))..))) | -24.2 | 38.5 |
| GGAGCGGCGAAAGCCTCC (((..(((....)))))) | -13.8 | 39.5 |
| GAAACCGGAAACGATTTC ((((.((....)).)))) | -28.9 | 34 |
| GCCATGCGAAAGCGTAGC ((.(.((....)).).)) | -11.2 | 37 |
| GGACTACCGAAAGGTTCC (((..(((....)))))) | -11.2 | 32.8 |
| TGTGGGAAACCACA (((((....))))) | -20.5 | 49.6 |
| GACAGACGAAAGTCGTC (((.(((....)))))) | -17.8 | 53 |
| GGCTAGGGAAACCTAACC ((.((((....)))).)) | -30.3 | 35.2 |
| GGAAACGGAAACGTTCCC ((.((((....)))).)) | -23.1 | 45.1 |
| GATCGGAATCCCGATC ((((((....)))))) | -36.3 | 53.9 |
| GCCAGGGGAAACCCTAGC ((.((((....)))).)) | -22.8 | 41 |
| GTGTTGTCGAAAGACCAC (((..(((....)))))) | -21.6 | 42.4 |

| Sequence | folding enthalpy [1] [kcal/mol] | Tm [2] [°C] |
| --- | --- | --- |
| GAAACCGGAAACAGTTTC (((((.(....).))))) | -25 | 30.8 |
| GTCGCCGAAAGGCCCGAC ((((((....)))..))) | -11.6 | 37.4 |
| GATCGTACCCACGATC ((((((....)))))) | -40 | 54.1 |
| GATCTTATTGAAGATC ((((((....)))))) | -31.5 | 41.8 |
| GATTTGAAAAAATC (((((....))))) | -13.9 | 34 |
| GCCCCTGCGAAAGCAGGC (((..(((....)))))) | -4.68 | 42.4 |
| GGCCAGGGAAACTTGGCC (((((.(....).))))) | -35.7 | 57 |
| GCTACGCGAAAGCATCGC ((.(.((....)).).)) | -9.49 | 30.7 |
| GATCTTACTAAAGATC ((((((....)))))) | -33 | 43 |
| GCTATGCGAAAGCGTTGC ((.(.((....)).).)) | -22.9 | 48.9 |
| GCGGACGGAAACGTCCAC (.(((((....))))).) | -12.2 | 51.1 |
| TCCGAGAAATCGGA (((((....))))) | -19.6 | 46.4 |
| GGATACACGAAAGTGTCC (((..(((....)))))) | -12 | 35.9 |
| GATCAATAAATTGATC ((((((....)))))) | -30.7 | 42.8 |
| GAAGTACGAAAGTAATTC (((.(((....))).))) | -25.9 | 42.9 |
| GACAAACGAAAGTTCGTC (((.(((....))).))) | -25.2 | 43.2 |
| GATCGTTTAAACGATC ((((((....)))))) | -48.9 | 56.1 |
| GGAACTCGAAAGAGGTCC (((.(((....))).))) | -39 | 60 |
| GAGAACGAAAGTTCTC ((((((....)))))) | -36 | 62.4 |
| GGGTCCGAAAGGATGCCC ((((((....)))..))) | -24.3 | 45.5 |
| GCGACTGGAAACAGTCAC (.(((((....))))).) | -14.4 | 48.2 |
| GTATCTCGAAAGAGGTAC (((.(((....))).))) | -34.4 | 48.7 |
| GATCCATTGCTGGATC ((((((....)))))) | -36.6 | 50.8 |
